Assay results collected from several papers.
Protocols differ between the studies behind these lines.
FLT3: Receptor-type tyrosine-protein kinase FLT3 (FLT3, Homo sapiens, UniProt P36888)
TYRO3: Tyrosine-protein kinase receptor TYRO3 (TYRO3, Homo sapiens, UniProt Q06418)
AURKC: Aurora kinase C (AURKC, Homo sapiens, UniProt Q9UQB9)
DHFR: Dihydrofolate reductase (DHFR, Homo sapiens, UniProt P00374)
Aldo-keto reductase family 1 member B1: Aldo-keto reductase family 1 member B1 (Bos taurus, UniProt P16116)
HTR2C: 5-hydroxytryptamine receptor 2C (HTR2C, Homo sapiens, UniProt P28335)
FAAH: Fatty-acid amide hydrolase 1 (FAAH, Homo sapiens, UniProt O00519)
CAMK2A: Calcium/calmodulin-dependent protein kinase type II subunit alpha (CAMK2A, Homo sapiens, UniProt Q9UQM7)
F2: Prothrombin (F2, Bos taurus, UniProt P00735)

c1cncc(-c2cccc(Nc3nccc(NC4CCCCC4)n3)c2)c1 — IC50 (FLT3; enzyme activity, inhibitor): 0.032 µM
Cc1ccc(NC(=O)c2ccc(C)c(C(F)(F)F)c2)cc1C#Cc1nn(C2CCC(O)CC2)c2ncnc(N)c12 (centres unmarked) — IC50 (TYRO3; enzyme activity, inhibitor, radiometric): 0.351 µM
c1ccc(-c2cccc(Nc3nccc(NC4CCCCC4)n3)c2)cc1 — IC50 (FLT3; enzyme activity, inhibitor): > 12 µM
O=C1NCCc2[nH]c(-c3cccnc3)cc21 — IC50 (Casein kinase I isoform delta (CSNK1D, Homo sapiens, UniProt P48730); enzyme activity, inhibitor): > 100 µM
COc1ccc2c(Oc3ccc4c(C(=O)Nc5ccccc5N)cccc4c3)ccnc2c1 — IC50 (AURKC; enzyme activity, inhibitor): > 0.5 µM
N[C@H](Cc1c[nH]c2ccccc12)C(=O)O — IC50 (DHFR; enzyme activity, inhibitor): 2000 µM
CC(=N/N=c1\scc(-c2ccc(Cl)cc2)n1Cc1ccccc1)C12CC3CC(CC(C3)C1)C2 — IC50 (Aldo-keto reductase family 1 member B1; enzyme activity, inhibitor, absorbance): 2.18 µM
CCCCNc1ccnc(Nc2cccc(-c3cccnc3)c2)n1 — IC50 (FLT3; enzyme activity, inhibitor): 0.123 µM
CN(CCCCNC(=O)c1cc2ccccc2[nH]1)[C@@H]1Cc2cccc3[nH]c(=O)n(c23)C1 — IC50 (HTR2C; ligand displacement, radioligand): 3.08 µM
CNC(=O)c1cc2c(Oc3ccc(NC(=O)C4(C(=O)Nc5ccc(F)cc5)CC4)cc3)ccnc2cc1OC — IC50 (TYRO3; enzyme activity, inhibitor, radiometric): 0.013 µM
COc1cc(OC)c(C(=O)CCCCN2CCC3(CC2)NC(=O)NC3=O)cc1NS(=O)(=O)c1ccc(C(F)(F)F)cc1 — IC50 (HTR2C; ligand displacement, radioligand): 0.003 µM
CC(Cc1ccc(C(C)(C)C)cc1)C(NN)c1nnnn1Cc1ccc2c(c1)OCO2 (centres unmarked) — IC50 (Endothiapepsin (EAPA, Cryphonectria parasitica, UniProt P11838); enzyme activity, inhibitor, fluorescence): 18 µM
CC/C=C\C/C=C\C/C=C\C/C=C\C/C=C\CCCC(=O)O — IC50 (DNA topoisomerase 2-alpha (TOP2A, Homo sapiens, UniProt P11388); enzyme activity, inhibitor): 10 µM
C/C(=N/N=c1/scc(-c2ccc(Br)cc2)n1Cc1ccccc1)c1ccc2c(c1)OCCO2 — IC50 (Aldo-keto reductase family 1 member B1; enzyme activity, inhibitor, absorbance): 1.39 µM
COc1cccc(-c2cccc(Nc3nccc(NC4CCCCC4)n3)c2)c1 — IC50 (FLT3; enzyme activity, inhibitor): 24.5 µM
Cc1cnc(-c2ccc(-c3ccc(NC(=O)Nc4c(F)cc(F)cc4F)cc3F)c3c2C(=O)NC3)[nH]1 — IC50 (AURKC; enzyme activity, inhibitor): 0.003 µM
N#Cc1ccc(Cn2ccc3c4c(N)nc(N)nc4ccc32)cc1 — IC50 (DHFR; enzyme activity, inhibitor): 0.0068 µM
CC[C@H](C)[C@H](NC(C)=O)C(=O)N[C@@H](CCC(=O)O)C(=O)N[C@H](C(=O)N[C@H](C=O)CC(=O)O)[C@@H](C)O — IC50 (Caspase-4 (CASP4, Homo sapiens, UniProt P49662); enzyme activity, inhibitor): 0.784 µM
O=C(Oc1nsnc1N1CCC(Cc2ccccc2)CC1)N1CCCCC1 — IC50 (FAAH; enzyme activity, inhibitor; cell membranes): 0.324 µM
FC(F)(F)C1(Nc2ccnc(Nc3cccc(-c4cccnc4)c3)n2)CC1 — IC50 (FLT3; enzyme activity, inhibitor): < 0.006 µM
CC1Cc2ccccc2N1C(=O)NCCCCN(C)[C@@H]1Cc2cccc3[nH]c(=O)n(c23)C1 (mixture of isomers) — IC50 (HTR2C; ligand displacement, radioligand): > 10 µM
C/C(=N/N=c1/scc(-c2ccc(Cl)cc2)n1-c1ccc(F)cc1)c1ccc2c(c1)OCCO2 — IC50 (Aldo-keto reductase family 1 member B1; enzyme activity, inhibitor, absorbance): 9.63 µM
O=C(Oc1nsnc1N1CCCCC1)N1CCc2ccccc2C1 — IC50 (FAAH; enzyme activity, inhibitor; cell membranes): 0.562 µM
CCCC[C@@H](C(=O)N[C@@H](CC(=O)O)C(=O)N(C)[C@@H](Cc1ccccc1)C(N)=O)N(C)C(=O)[C@H](Cc1c[nH]c2ccccc12)NC(=O)CNC(=O)[C@H](Cc1ccc(O)cc1)NC(=O)[C@H](C)NC(=O)[C@@H](CCC(=O)O)NC(=O)CN1CCN(CC(=O)O)CCN(CC(=O)O)CCN(CC(=O)O)CC1 — IC50 (Gastrin/cholecystokinin type B receptor (CCKBR, Homo sapiens, UniProt P32239); ligand displacement, radioligand): 0.00498 µM
c1ccc(-c2ccccc2Nc2nccc(NC3CCCCC3)n2)cc1 — IC50 (FLT3; enzyme activity, inhibitor): > 13 µM
CC(C)(C)n1nc(-c2cnc3cc(OC4CC4)ccc3c2)c(C(N)=O)c1N — IC50 (CAMK2A; cell-free assay, inhibitor): > 10 µM
CC(C)Nc1ccnc(Nc2cccc(-c3ccncc3)c2)n1 — IC50 (FLT3; enzyme activity, inhibitor): 0.284 µM
CN1CCN(c2ccc(Nc3ncc4cc(C#N)c(=O)n(C5CCCC5)c4n3)cc2)CC1 — IC50 (Testis-specific serine/threonine-protein kinase 1 (TSSK1B, Homo sapiens, UniProt Q9BXA7); enzyme activity, inhibitor): 0.116 µM
CONc1ccnc(Nc2cccc(-c3cccnc3)c2)n1 — IC50 (FLT3; enzyme activity, inhibitor): > 34 µM
Fc1ccc(C2CCN(c3nc(-c4ccccn4)nc4ccccc34)C2)cc1 (centres unmarked) — IC50 (Sterol 14-alpha demethylase (CYP51, Trypanosoma cruzi, UniProt Q7Z1V1); enzyme activity, inhibitor, fluorescence): > 100 µM
CC(=N/N=c1\scc(-c2ccc(Br)cc2)n1-c1c(C)cccc1C)C12CC3CC(CC(C3)C1)C2 — IC50 (Aldo-keto reductase family 1 member B1; enzyme activity, inhibitor, absorbance): 4.21 µM
CC1=C(/C=C/C(C)=C/C=C/C(C)=C/C=O)C(C)(C)CCC1 — IC50 (F2; enzyme activity, inhibitor, fluorescence): 74 µg/mL
C/C(=N/N=c1/scc(-c2ccc(Br)cc2)n1-c1ccccc1)c1ccc2c(c1)OCCO2 — IC50 (Aldo-keto reductase family 1 member B1; enzyme activity, inhibitor, absorbance): 5.96 µM
O=C(Oc1nsnc1N1CCC(c2ccccc2)CC1)N1CCCCC1 — IC50 (FAAH; enzyme activity, inhibitor; cell membranes): 1.48 µM
CC1=C(/C=C/C(C)=C/C=C/C(C)=C/C(=O)O)C(C)(C)CCC1 — IC50 (F2; enzyme activity, inhibitor, fluorescence): 223 µM
CC(=N/N=c1\scc(-c2ccc(Br)cc2)n1-c1ccccc1C)C12CC3CC(CC(C3)C1)C2 — IC50 (Aldo-keto reductase family 1 member B1; enzyme activity, inhibitor, absorbance): 10.2 µM
O=C(Oc1nsnc1N1CCC2CCCCC2C1)N1CCCCC1 (centres unmarked) — IC50 (FAAH; enzyme activity, inhibitor; cell membranes): 0.031 µM
O=[N+]([O-])c1ccc(-c2nc3ccccc3n2Cc2ccccc2)cc1 — IC50 (DHFR; enzyme activity, inhibitor): 12.3 µM
CC(=N/N=c1\scc(-c2ccc(Br)cc2)n1-c1cccc2ccccc12)C12CC3CC(CC(C3)C1)C2 — IC50 (Aldo-keto reductase family 1 member B1; enzyme activity, inhibitor, absorbance): 12.9 µM
Cc1ccc2nc(-c3ccc([N+](=O)[O-])cc3)n(Cc3ccc(Cl)cc3)c2c1 — IC50 (DHFR; enzyme activity, inhibitor): 8.01 µM
Cc1ccc(C(=O)Nc2ccc(Oc3cc4cnn(C)c4cc3-c3cn[nH]c3)c(F)c2)c(=O)n1-c1ccc(F)cc1 — IC50 (TYRO3; cell growth or viability, ATP luminescence): 0.028 µM
O=C(Nc1ccc(Cl)cc1)N1CCC(n2c(=O)[nH]c3c(Br)cccc32)CC1 — IC50 (Formamidopyrimidine-DNA glycosylase (Escherichia coli, UniProt P05523); enzyme activity, inhibitor): > 100 µM
CN(C)c1ccc(Nc2nc(-c3ccncc3)nc3c2CC(N)CC3)cc1 (centres unmarked) — IC50 (Prostaglandin G/H synthase 1 (PTGS1, Homo sapiens, UniProt P23219); enzyme activity, inhibitor): ~4.5 µM
CC(C)(C)n1nc(-c2ccc3nc(OC4CC4)ccc3c2)c(C(N)=O)c1N — IC50 (CAMK2A; cell-free assay, inhibitor): > 10 µM
